Test results reported in ChEMBL document CHEMBL1157529, “Lantadenes and their esters as potential antitumor agents” (J Nat Prod, 2008).
≈ marks a conversion by molar mass, not a printed value.

How the values were obtained:
HL-60 = experiment: Cytotoxicity against human HL60 cells after 48 hrs by MTT assay; type: functional, cell-based; conditions: HL-60, 48 h
Method in brief: (§1)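 HL-60, HeLa, colon 502713 and A-549 cells grown in RPMI with 10% FBS, streptomycin and penicillin at 37 °C, 5% CO2. Cells (2 × […]/0.1 mL well) exposed 48 h to serial compound dilutions. MTT added for the final 4 h at 37 °C. Formazan extracted in DMSO and read at 540 nm. Mean and standard deviation of triplicate assays.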

HeLa = experiment: Cytotoxicity against human HeLa cells after 48 hrs by MTT assay; type: functional, cell-based; method in brief: as §1
[1] = Cytotoxicity against human colon 502713 cells after 48 hrs by MTT assay; type: functional, cell-based; conditions: Homo sapiens, 502713, 48 h; method in brief: as §1
A549 = experiment: Cytotoxicity against human A549 cells after 48 hrs by MTT assay; type: functional, cell-based; conditions: A549, 48 h; method in brief: as §1
[2] = Inhibition of DMBA-induced/TPA-promoted carcinogenesis in Swiss albino mouse squamous cells assessed as incidence of skin papillomas administered orally 1 week before DMBA administration and continued for 20 weeks relative to DMPA/TPA treated control; type: functional
Method in brief: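 Female Swiss albino mice (LACCA, 6 weeks, 18-22 g), backs depilated. DMBA 100 nmol in 100 µL acetone applied topically for 2 weeks, then TPA 1.7 nmol in 100 µL acetone twice weekly for 18 weeks. Compounds given orally in water/carboxymethyl cellulose, starting 1 week before DMBA, for 20 weeks. n = 10 per group. Papilloma incidence, body weight and survival recorded.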

[3] = Inhibition of DMBA-induced/TPA-promoted carcinogenesis in Swiss albino mouse squamous cells assessed as survival rate administered orally 1 week before DMBA administration and continued for 20 weeks relative to DMPA/TPA treated control; type: functional
Method in brief: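 Female Swiss albino mice (LACCA, 6 weeks, 18-22 g), depilated back; DMBA 100 nmol/100 µL acetone topically for 2 weeks, then TPA 1.7 nmol/100 µL acetone twice weekly for 18 weeks. Compounds given orally as suspension in water/carboxymethyl cellulose from 1 week before DMBA for 20 weeks, n = 10/group. Number of surviving animals recorded at 20 weeks.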

Structure (SMILES) | IC50 (HL-60) [µg/mL] | IC50 (HeLa) [µg/mL] | IC50 [1] [µg/mL] | IC50 (A549) [µg/mL] | inhibition (INH) [2] [%] | survival rate [3] [%]
CCCC(=O)O[C@@H]1CC(C)(C)C[C@H]2C3=CC[C@@H]4[C@@]5(C)CCC(=O)C(C)(C)[C@@H]5CC[C@@]4(C)[C@]3(C)CC[C@@]12C(=O)O | 21.6 (≈ 39.9 µM) | 22.8 (≈ 42.2 µM) | 25.2 (≈ 46.6 µM) | 27.1 (≈ 50.1 µM) | 17.2 | 
COC(=O)[C@@]12CC[C@]3(C)C(=CC[C@@H]4[C@@]5(C)CCC(=O)C(C)(C)[C@@H]5CC[C@]43C)[C@@H]1CC(C)(C)C[C@H]2OC(=O)C(C)C | 39.5 (≈ 71.2 µM) | 41.1 (≈ 74.1 µM) | 38.1 (≈ 68.7 µM) | 42.2 (≈ 76.1 µM) |  | 
COC(=O)[C@@]12CC[C@]3(C)C(=CC[C@@H]4[C@@]5(C)CCC(=O)C(C)(C)[C@@H]5CC[C@]43C)[C@@H]1CC(C)(C)C[C@H]2OC(C)=O | 37.3 (≈ 70.8 µM) | 36.2 (≈ 68.7 µM) | 34.6 (≈ 65.7 µM) | 36.8 (≈ 69.9 µM) |  | 
CC1(C)C[C@@H](O)[C@]2(C(=O)O)CC[C@]3(C)C(=CC[C@@H]4[C@@]5(C)CCC(=O)C(C)(C)[C@@H]5CC[C@]43C)[C@@H]2C1 | < 100 | > 100 | > 100 | > 100 |  | 
CC(=O)O[C@H]1C(=O)[C@@]2(C)[C@H]([C@H](OC(=O)c3ccccc3)[C@]3(O)C[C@H](OC(=O)[C@H](O)[C@@H](NC(=O)c4ccccc4)c4ccccc4)C(C)=C1C3(C)C)[C@]1(OC(C)=O)CO[C@@H]1C[C@@H]2O [PACLITAXEL] | < 2 | > 3 | < 2 | < 2 |  | 
CCC(=O)O[C@@H]1CC(C)(C)C[C@H]2C3=CC[C@@H]4[C@@]5(C)CCC(=O)C(C)(C)[C@@H]5CC[C@@]4(C)[C@]3(C)CC[C@@]12C(=O)O | 26.4 (≈ 50.1 µM) | 28.6 (≈ 54.3 µM) | 25.4 (≈ 48.2 µM) | 29.6 (≈ 56.2 µM) | 19.6 | 80
C/C=C(/C)C(=O)O[C@@H]1CC(C)(C)C[C@H]2C3=CC[C@@H]4[C@@]5(C)CCC(=O)C(C)(C)[C@@H]5CC[C@@]4(C)[C@]3(C)CC[C@@]12C(=O)O [LANTADENE A] | 19.8 (≈ 35.8 µM) | 23.3 (≈ 42.1 µM) | 21.3 (≈ 38.5 µM) | 21.8 (≈ 39.4 µM) | 18.1 | 
COC(=O)[C@@]12CC[C@]3(C)C(=CC[C@@H]4[C@@]5(C)CCC(=O)C(C)(C)[C@@H]5CC[C@]43C)[C@@H]1CC(C)(C)C[C@H]2O | 70.6 (≈ 146 µM) | > 100 | 72.4 (≈ 149 µM) | 84.2 (≈ 174 µM) |  | 
CC(=O)O[C@@H]1CC(C)(C)C[C@H]2C3=CC[C@@H]4[C@@]5(C)CCC(=O)C(C)(C)[C@@H]5CC[C@@]4(C)[C@]3(C)CC[C@@]12C(=O)O | 38.5 (≈ 75.1 µM) | 37.3 (≈ 72.7 µM) | 34.4 (≈ 67.1 µM) | 36.8 (≈ 71.8 µM) |  | 
CC1(C)C[C@@H](OC(=O)c2ccccc2)[C@]2(C(=O)O)CC[C@]3(C)C(=CC[C@@H]4[C@@]5(C)CCC(=O)C(C)(C)[C@@H]5CC[C@]43C)[C@@H]2C1 | 50.8 (≈ 88.4 µM) | 46.3 (≈ 80.5 µM) | 51.2 (≈ 89.1 µM) | > 100 |  | 
COC(=O)[C@@]12CC[C@]3(C)C(=CC[C@@H]4[C@@]5(C)CCC(=O)C(C)(C)[C@@H]5CC[C@]43C)[C@@H]1CC(C)(C)C[C@H]2OC(=O)c1ccccc1 | 48 (≈ 81.5 µM) | 50.7 (≈ 86.1 µM) | > 100 | > 100 |  | 
CCCC(=O)O[C@@H]1CC(C)(C)C[C@H]2C3=CC[C@@H]4[C@@]5(C)CCC(=O)C(C)(C)[C@@H]5CC[C@@]4(C)[C@]3(C)CC[C@@]12C(=O)OC | 19.3 (≈ 34.8 µM) | 20.1 (≈ 36.2 µM) | 21.1 (≈ 38 µM) | 22.4 (≈ 40.4 µM) | 12.4 | 80
CC(C)C(=O)O[C@@H]1CC(C)(C)C[C@H]2C3=CC[C@@H]4[C@@]5(C)CCC(=O)C(C)(C)[C@@H]5CC[C@@]4(C)[C@]3(C)CC[C@@]12C(=O)O | 41.2 (≈ 76.2 µM) | 43.6 (≈ 80.6 µM) | 37.6 (≈ 69.5 µM) | 44.2 (≈ 81.7 µM) |  | 80
CCC(=O)O[C@@H]1CC(C)(C)C[C@H]2C3=CC[C@@H]4[C@@]5(C)CCC(=O)C(C)(C)[C@@H]5CC[C@@]4(C)[C@]3(C)CC[C@@]12C(=O)OC | 24.2 (≈ 44.7 µM) | 26.4 (≈ 48.8 µM) | 22.4 (≈ 41.4 µM) | 28.4 (≈ 52.5 µM) | 17.9 | 80
